According to ChEMBL document CHEMBL5058577, “EUbOPEN Chemogenomics Library 2 (Multiplex)” (2022):

Test system: Fibroblast
Test: Multiplex assay against human fibroblast
Format: toxicity, cell-based
Outline: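 Compound was added to live cells that had been stained at seeding with Hoechst33342, BioTracker Green Microtubule Cytoskeleton Dye, MitoTracker Red and Annexin V Alexa Fluor 680, and imaging followed on a CQ1 microscope at 37°C and 5% CO2. CellPathfinder machine-learning gating divided cells into Hoechst high-intensity objects or normal cells, normal cells into healthy, pyknosed or fragmented nuclei, and pyknosed cells into mitotic or apoptotic. Tubulin, mitochondrial-mass and membrane-permeability phenotypes are per cents of healthy-nucleus cells.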

[1] = 12 h, 1 µM, compound concentration 1 uM, replicate 1
[2] = 12 h, 1 µM, compound concentration 1 uM, replicate 2
[3] = 12 h, 10 µM, compound concentration 10 uM, replicate 1
[4] = 12 h, 10 µM, compound concentration 10 uM, replicate 2
[5] = 24 h, 1 µM, compound concentration 1 uM, replicate 1
[6] = 24 h, 1 µM, compound concentration 1 uM, replicate 2
[7] = 24 h, 10 µM, compound concentration 10 uM, replicate 1
[8] = 24 h, 10 µM, compound concentration 10 uM, replicate 2
[9] = 48 h, 1 µM, compound concentration 1 uM, replicate 1
[10] = 48 h, 1 µM, compound concentration 1 uM, replicate 2
[11] = 48 h, 10 µM, compound concentration 10 uM, replicate 1
[12] = 48 h, 10 µM, compound concentration 10 uM, replicate 2

SMILES: COC[C@@H](c1ccc(C(F)(F)F)cc1)N1CCN(C2(C)CCN(C(=O)c3c(C)ncnc3C)CC2)C[C@@H]1C.O=C(O)/C=C\C(=O)O [VICRIVIROC MALEATE]
- Population Apoptotic (%) [1]: 36%
- Population Fragmented Nuclei (%) [1]: 23%
- Population Healthy Nuclei (%) [1]: 53%
- Population Hoechst High Intensity Objects (%) [1]: 4%
- Population Membrane Permeable-Phenotype (%) [1]: 2%
- Population Mitochondria Different-Phenotype (%) [1]: 11%
- Population Mitotic Cells (%) [1]: 63%
- Population Normal (%) [1]: 95%
- Population Pyknosed Nuclei (%) [1]: 22%
- Population Tubulin-Different-Phenotype (%) [1]: 16%
- Total Cell Count [1]: 138
- Population Healthy Nuclei (%) [2]: 51%
- Population Membrane Permeable-Phenotype (%) [2]: 5%
- Population Mitochondria Different-Phenotype (%) [2]: 13%
- Population Pyknosed Nuclei (%) [2]: 25%
- Population Tubulin-Different-Phenotype (%) [2]: 41%
- Total Cell Count [2]: 190
- Population Apoptotic (%) [3]: 58%
- Population Fragmented Nuclei (%) [3]: 26%
- Population Healthy Nuclei (%) [3]: 59%
- Population Hoechst High Intensity Objects (%) [3]: 17%
- Population Membrane Permeable-Phenotype (%) [3]: 2%
- Population Mitochondria Different-Phenotype (%) [3]: 4%
- Population Mitotic Cells (%) [3]: 41%
- Population Normal (%) [3]: 82%
- Population Pyknosed Nuclei (%) [3]: 14%
- Population Tubulin-Different-Phenotype (%) [3]: 45%
- Total Cell Count [3]: 208
- Population Apoptotic (%) [4]: 33%
- Population Fragmented Nuclei (%) [4]: 48%
- Population Healthy Nuclei (%) [4]: 33%
- Population Hoechst High Intensity Objects (%) [4]: 20%
- Population Membrane Permeable-Phenotype (%) [4]: 12%
- Population Mitotic Cells (%) [4]: 66%
- Population Normal (%) [4]: 79%
- Population Pyknosed Nuclei (%) [4]: 18%
- Population Tubulin-Different-Phenotype (%) [4]: 67%
- Total Cell Count [4]: 186
- Population Apoptotic (%) [5]: 66%
- Population Fragmented Nuclei (%) [5]: 21%
- Population Healthy Nuclei (%) [5]: 57%
- Population Hoechst High Intensity Objects (%) [5]: 3%
- Population Membrane Permeable-Phenotype (%) [5]: 1%
- Population Mitochondria Different-Phenotype (%) [5]: 7%
- Population Mitotic Cells (%) [5]: 33%
- Population Normal (%) [5]: 96%
- Population Pyknosed Nuclei (%) [5]: 20%
- Population Tubulin-Different-Phenotype (%) [5]: 18%
- Total Cell Count [5]: 138
- Population Apoptotic (%) [6]: 30%
- Population Fragmented Nuclei (%) [6]: 28%
- Population Healthy Nuclei (%) [6]: 50%
- Population Membrane Permeable-Phenotype (%) [6]: 8%
- Population Mitochondria Different-Phenotype (%) [6]: 20%
- Population Mitotic Cells (%) [6]: 69%
- Population Pyknosed Nuclei (%) [6]: 21%
- Population Tubulin-Different-Phenotype (%) [6]: 41%
- Total Cell Count [6]: 204
- Population Apoptotic (%) [7]: 73%
- Population Fragmented Nuclei (%) [7]: 23%
- Population Healthy Nuclei (%) [7]: 64%
- Population Hoechst High Intensity Objects (%) [7]: 12%
- Population Membrane Permeable-Phenotype (%) [7]: 0%
- Population Mitochondria Different-Phenotype (%) [7]: 5%
- Population Mitotic Cells (%) [7]: 26%
- Population Normal (%) [7]: 87%
- Population Pyknosed Nuclei (%) [7]: 11%
- Population Tubulin-Different-Phenotype (%) [7]: 42%
- Total Cell Count [7]: 196
- Population Apoptotic (%) [8]: 42%
- Population Fragmented Nuclei (%) [8]: 46%
- Population Healthy Nuclei (%) [8]: 39%
- Population Hoechst High Intensity Objects (%) [8]: 21%
- Population Membrane Permeable-Phenotype (%) [8]: 8%
- Population Mitochondria Different-Phenotype (%) [8]: 12%
- Population Mitotic Cells (%) [8]: 57%
- Population Normal (%) [8]: 78%
- Population Pyknosed Nuclei (%) [8]: 14%
- Population Tubulin-Different-Phenotype (%) [8]: 60%
- Total Cell Count [8]: 183
- Population Apoptotic (%) [9]: 59%
- Population Fragmented Nuclei (%) [9]: 21%
- Population Healthy Nuclei (%) [9]: 56%
- Population Hoechst High Intensity Objects (%) [9]: 3%
- Population Membrane Permeable-Phenotype (%) [9]: 0%
- Population Mitochondria Different-Phenotype (%) [9]: 7%
- Population Mitotic Cells (%) [9]: 40%
- Population Normal (%) [9]: 96%
- Population Pyknosed Nuclei (%) [9]: 21%
- Population Tubulin-Different-Phenotype (%) [9]: 34%
- Total Cell Count [9]: 127
- Population Apoptotic (%) [10]: 53%
- Population Fragmented Nuclei (%) [10]: 33%
- Population Healthy Nuclei (%) [10]: 50%
- Population Hoechst High Intensity Objects (%) [10]: 5%
- Population Membrane Permeable-Phenotype (%) [10]: 9%
- Population Mitochondria Different-Phenotype (%) [10]: 19%
- Population Mitotic Cells (%) [10]: 46%
- Population Normal (%) [10]: 95%
- Population Pyknosed Nuclei (%) [10]: 15%
- Population Tubulin-Different-Phenotype (%) [10]: 58%
- Total Cell Count [10]: 180
- Population Apoptotic (%) [11]: 73%
- Population Fragmented Nuclei (%) [11]: 23%
- Population Healthy Nuclei (%) [11]: 65%
- Population Hoechst High Intensity Objects (%) [11]: 14%
- Population Membrane Permeable-Phenotype (%) [11]: 0%
- Population Mitochondria Different-Phenotype (%) [11]: 5%
- Population Mitotic Cells (%) [11]: 26%
- Population Normal (%) [11]: 85%
- Population Pyknosed Nuclei (%) [11]: 10%
- Population Tubulin-Different-Phenotype (%) [11]: 48%
- Total Cell Count [11]: 206
- Population Apoptotic (%) [12]: 53%
- Population Fragmented Nuclei (%) [12]: 54%
- Population Healthy Nuclei (%) [12]: 35%
- Population Hoechst High Intensity Objects (%) [12]: 20%
- Population Membrane Permeable-Phenotype (%) [12]: 9%
- Population Mitochondria Different-Phenotype (%) [12]: 10%
- Population Mitotic Cells (%) [12]: 46%
- Population Normal (%) [12]: 79%
- Population Pyknosed Nuclei (%) [12]: 9%
- Population Tubulin-Different-Phenotype (%) [12]: 61%
- Total Cell Count [12]: 193
